Screening results from PubChem BioAssay.
AHR activator – activators of human aryl hydrocarbon receptor; P35869; AHR-responsive luciferase reporter cells, luminescence; activation, % at 5 µM; 320,000 compounds, 2.5% hits; AID 2796; in the data active = activation above about 47%;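 note: 0% = vehicle wells and 100% = reference agonist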
PolyA inhibitor – blocks polyadenylation in yeast reporter cells; AID 1875; activity score, % at 12 µM; 300,000 compounds, 0.02% hits; S. cerevisiae SKY197-pL101 polyadenylation reporter, beta-gal luminescence; efflux-impaired pdr1/pdr3 knockout yeast; score 100 = 6 SD above DMSO;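 active = lowest replicate activity score at least 50, where 100 means six control SD above control mean; inconclusive = lowest score under 50 but half or more replicates reach 50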;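 note: yeast exposed to compound for 9 h at 30 °C; higher score means more reporter readthrough which indicates perturbed polyadenylation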
Hsp70 activator – switches on Hsp70 transcription; activation, % at 10 µM; 200,000 compounds, 0.04% hits; HeLa Hsp70 promoter luciferase reporter, luminescence; scaled: vehicle 0, proteasome-inhibitor control 100%;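 active = activation above the mean across all tested compounds plus 3 SD, cutoff set per campaign, cut at about 5.5% in these data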;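 note: 100% = MG132 at 30 µM as the positive control and 0% = DMSO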
HSF1 inhib – HSF1 inhibition; NIH3T3-HGL HSE-luciferase, MG132-induced, luminescence 8 h; active compounds read low; activity change, negative = inhibition, % at 7.5 µM (by protocol); 300,000 compounds, 0.77% hits; AID 2098;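 active = more than half of replicate wells show activity change below -50%, luminescence cut by over half; inconclusive = some wells, but at most half, below -50%; inactive = no replicate well below -50%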;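 note: luciferase reports HSF-1 transcriptional activity via heat shock element; 0% = median of DMSO wells and -100% = zero luminescence signal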
PERK inhibitor – blocks human PERK kinase | inhibition, % at 5.6 µM | CHO PERK-DD fusion, SEAP luminescence translation reporter | AID 1416 | Q9NZJ5 | 220,000 compounds, 0.17% hits;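 active = inhibition above the mean inhibition of all tested compounds plus 3 SD, set separately per screening campaign, cut at about 2.9% in these data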;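 note: PERK kinase domain activated by AP20187 dimerizer at 100 nM; 0% = DMSO with dimerizer and 100% = rapamycin at 8.4 µM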
Target sequence (Q9NZJ5 whole entry, looked up, the tested form may be a part): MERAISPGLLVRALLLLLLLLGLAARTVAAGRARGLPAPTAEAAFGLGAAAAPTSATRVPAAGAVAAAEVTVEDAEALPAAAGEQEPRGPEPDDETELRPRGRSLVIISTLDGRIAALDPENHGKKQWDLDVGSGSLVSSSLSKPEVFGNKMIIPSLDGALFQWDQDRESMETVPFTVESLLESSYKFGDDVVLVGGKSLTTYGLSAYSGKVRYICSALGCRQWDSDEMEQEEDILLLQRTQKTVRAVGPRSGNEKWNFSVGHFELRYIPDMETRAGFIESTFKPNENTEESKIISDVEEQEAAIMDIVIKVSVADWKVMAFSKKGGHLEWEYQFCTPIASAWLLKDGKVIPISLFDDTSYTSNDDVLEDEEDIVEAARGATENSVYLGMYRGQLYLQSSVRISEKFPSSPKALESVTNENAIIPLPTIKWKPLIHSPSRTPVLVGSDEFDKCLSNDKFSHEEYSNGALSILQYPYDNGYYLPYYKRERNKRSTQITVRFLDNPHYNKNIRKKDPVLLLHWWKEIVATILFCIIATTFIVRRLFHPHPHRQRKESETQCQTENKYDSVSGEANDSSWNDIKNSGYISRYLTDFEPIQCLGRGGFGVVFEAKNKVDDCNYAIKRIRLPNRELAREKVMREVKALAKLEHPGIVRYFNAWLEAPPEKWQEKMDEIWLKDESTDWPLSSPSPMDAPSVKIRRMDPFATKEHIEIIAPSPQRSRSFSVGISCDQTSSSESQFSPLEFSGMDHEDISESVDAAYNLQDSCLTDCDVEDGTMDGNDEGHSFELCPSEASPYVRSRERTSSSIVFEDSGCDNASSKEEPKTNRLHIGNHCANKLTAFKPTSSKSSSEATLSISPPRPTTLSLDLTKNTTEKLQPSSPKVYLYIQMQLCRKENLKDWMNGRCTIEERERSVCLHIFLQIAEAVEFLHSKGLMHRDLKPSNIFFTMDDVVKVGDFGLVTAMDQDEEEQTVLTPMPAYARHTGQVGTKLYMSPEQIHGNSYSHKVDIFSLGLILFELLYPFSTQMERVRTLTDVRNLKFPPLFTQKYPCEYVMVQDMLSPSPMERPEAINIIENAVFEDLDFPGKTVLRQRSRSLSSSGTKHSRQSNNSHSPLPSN
STAT3 act – STAT3 signaling activation | U3A cells, IL-6 STAT3-luciferase reporter, luminescence; 100% = signal with IL-6 EC80 alone | activation (% of control), % at 5.6 µM | 190,000 compounds, 0.91% hits | AID 871;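 active = activation above the screen-wide mean of compound activation plus 3 SD, cut at about 130% in these data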;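 note: 0% = background luminescence of wells with medium and substrate only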
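Material: human STAT1-deficient U3A cells with stable STAT3-luciferase reporter / Probe or stimulus: IL-6 stimulus at 33 ng/mL final / Schedule: 1 h compound pre-exposure, 6 h IL-6 stimulation, 37 °C / Technique: luminescence / Read-out basis: percent of IL-6-only median luminescence / Control set: IL-6-only high control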
An asterisk follows results filed as active; ? = inconclusive; nt = no result shown; ! = a repeat was not active. Compounds with a hit are over-represented: about 3.6% of the library has one in this group of screens.

SMILES	AHR activator	PolyA inhibitor	Hsp70 activator	HSF1 inhib	PERK inhibitor	STAT3 act
CCc1ccccc1N(CC(=O)N1CCCC1)S(C)(=O)=O	-1	-1	nt	-56*	nt	nt
O=[N+]([O-])c1cc(C=Nc2ccc3ccccc3c2)ccc1Br	68*	-11	0	3	1	110
Cc1ccnc(Nc2nc(-c3ccc(O)cc3)cs2)c1	17	-11	nt	20	nt	nt
CCOC(=O)[C@H]1[C@H]2COc3ccccc3[C@@H]2N2C(=O)[C@@H](CO)NC(=O)[C@@]12C	-2	nt	nt	nt	nt	nt
CC(C)CC1NC(=O)N(CC(=O)NC2CCCc3ccccc32)C1=O (stereo unspecified)	0	-5	0	nt	1	96
C/C(=N\Nc1nc(C)cc(-c2ccccc2)n1)c1ccccc1	40	6	nt	-6	nt	nt
CCCn1nc(NC(=O)c2ccncc2)c2cc3ccccc3nc21	69*	-10	0	1	-2	90
Cc1ccc(Oc2cc(NN3CCCCC3)c([N+](=O)[O-])cc2[N+](=O)[O-])c(Cl)c1	4	-6	nt	-9	nt	nt
COc1ccnc(NCc2ccc(Cl)cc2)c1C#N	-3	-4	0	19	0	99
N#C/C(=N\Nc1ccc(Br)cc1)C(=N)N1CCOCC1	56*	-19	0	16	1	105
C[C@@H]1[C@H]2[C@@H](O[C@@H]3O[C@H](CO)[C@@H](O)[C@H](O)[C@H]3O)OC=C(C(=O)O)[C@H]2C[C@@H]1O	0	7	nt	-8	nt	nt
O=C(Nc1ccc(-n2ccnc2P(=O)(O)c2ccccc2)cc1)c1ccccc1Cl	-2	-3	0	-55*	1	101
COc1ccc(N(C(=O)c2csnn2)C(C(=O)NC2CCCC2)c2ccccc2)cc1 (stereo unspecified)	-4	-8	nt	5	nt	nt
Cc1ccc2c(=O)n3c(nc2c1)C(Cc1ccccc1)NC(=O)c1ccc(Cl)cc1-3 (stereo unspecified)	6	nt	nt	nt	nt	nt
Oc1csc(Cc2nc(-c3ccc(-c4ccccc4)cc3)cs2)n1	65*	12	1	-15	1	117
c1ccc2c(Nc3ccc(N4CCOCC4)cc3)nc(N3CCOCC3)nc2c1	72*	-3	nt	3	nt	nt
Cc1cc(-c2ccccc2)n2ncc(-c3ccccc3)c2n1	57*	-4	0	-42	0	60
O=C(Nc1nc2ccccc2[nH]1)c1ccc(F)cc1	11	-4	-1	11	0	39
COc1ccc(OCC#CCn2ccnc2)cc1	26	13	0	0	1	97
S=C(Nc1cccc(Br)c1)c1ccccc1	79*	-14	0	18	0	95
COc1cc(C(=O)NCC(c2cccs2)N2CCc3ccccc32)cc(OC)c1OC (stereo unspecified)	48*	17	nt	27	nt	nt
COc1ccccc1C1CC(=O)Nc2cc(C)c(C)cc21 (stereo unspecified)	23	-17	nt	-6	nt	nt
O=[N+]([O-])c1ccccc1/C=C/C=N/n1c(-c2ccccc2)n[nH]c1=S	17	20	0	-1	0	105
C(=N\NC1=Nc2cccc3cccc1c23)/c1cccnc1	74*	-29	0	18	0	131
CC/C(=N/NC(=O)c1ccccc1O)c1c(C)[nH]n(-c2ccccc2)c1=O	-1	-4	nt	1	nt	nt
SMILES	AHR activator	PolyA inhibitor	Hsp70 activator	HSF1 inhib	PERK inhibitor	STAT3 act
CC(C)OC(=O)/C(=C\c1ccc2c(c1)c1ccccc1n2C)NC(=O)c1ccccc1	75*	-6	0	9	-1	97
CCc1ccc(NC(=O)CCC(=O)N2CCSc3ccccc32)cc1	69*	8	nt	7	nt	nt
Cc1[nH]n(CCC#N)c(=O)c1CC(=O)N1CCN(c2ccccc2)CC1	2	10	0	-54*	1	107
CCc1nnc(NC(=O)c2nc(S(=O)(=O)Cc3ccc(C)cc3)ncc2Cl)s1	-2	-7	nt	-60*	nt	nt
COc1ccc2nc(N=Nc3ccc(O)c4ccccc34)sc2c1	73*	9	0	-16	1	132
CCCn1c(C)cc(C(=O)COC(=O)c2ccc[nH]c2=O)c1C	3	-13	0	-70*	0	66
Cc1ccc(CNC(=O)c2cc(S(=O)(=O)N3CCCCC3)ccc2N2CCOCC2)cc1	0	nt	nt	nt	nt	nt
Cn1c2c(c(=O)n(C)c1=O)C(CC(=O)Nc1ccccc1)C(=O)N2 (stereo unspecified)	1	10	0	-67*	0	106
COc1ccc(NC(=O)C2CC(=O)N(CCc3ccc(F)cc3)C2)c(OC)c1 (stereo unspecified)	1	-9	nt	-2	nt	nt
CCOC(=O)C/C(=N\Nc1ncnc2ccccc12)c1ccccc1	69*	-7	nt	24	nt	nt
C=CCSc1n[nH]c2nc3c(c(=O)n12)C1(CCCC1)Cc1ccccc1-3	59*	nt	0	nt	0	105
CCc1ccc(NC(=S)NNC(=O)c2ccccc2OC(F)F)cc1	49*	-21	0	-6	0	101
O=C(NC1CC1)c1sccc1-n1cccc1	-1	16	0	0	1	99
CS(=O)(=O)Nc1ccc(-c2ccc(/C=C3\SC(N)=NC3=O)o2)cc1	58*	16	nt	-6	nt	nt
CC(C)c1nc(SCC(=O)NC2CCCC2)c2c(=O)n(C)c(=O)n(C)c2n1	0	2	nt	-3	nt	nt
Cc1ccc(-c2cc(-c3ccccc3Cl)[nH]n2)c(O)c1	86*	-7	0	47	0	118
CN(CCOC(=O)/C=C/c1ccco1)Cc1ccccc1	0	nt	0	-3	0	95
COc1ccc(/C=C2\Sc3ccc(C(=O)NCC4CCCO4)cc3N(C)C2=O)cc1 (stereo unspecified)	4	-14	nt	-3	nt	nt
CSc1nc(C)cc(SCC(=O)N/N=C/c2ccccc2)n1	71*	7	0	-4	0	100
CC(=O)Nc1cccc(N(C)S(C)(=O)=O)c1	2	18	0	-2	1	110
COc1ccc(S(=O)(=O)NCC2CCCN(C(=O)C3CCCC3)C2)cc1 (stereo unspecified)	1	4	0	-62*	0	105
C(=N\Nc1ncnc2ccccc12)/c1ccccc1	46	7	0	0	0	82
COc1ccc(C(=O)/C=C2/C(=O)Nc3ccccc32)cc1	nt	-85	nt	-2	nt	nt
CC(=O)N(CCc1ccccc1C)Cc1cc2cc3c(cc2[nH]c1=O)OCO3	61*	7	0	-5	1	101
CC(=O)/C=C(/C)NC(Cc1c[nH]c2ccccc12)C(=O)O (stereo unspecified)	16	11	0	5	0	133*!
SMILES	AHR activator	PolyA inhibitor	Hsp70 activator	HSF1 inhib	PERK inhibitor	STAT3 act
O=C1CN(C(=O)COC(=O)c2c(F)cccc2Cl)c2ccccc2N1	10	nt	nt	nt	nt	nt
CC(C)N(C(=S)Nc1cccnc1)c1ccccc1	2	16	nt	1	0	nt
CC(=O)NCCc1nc2cc(NC(=O)COc3cccc(C)c3)ccc2n1C	0	-10	nt	4	nt	nt
CCOc1ccc(Br)cc1CNc1ccc2c(c1)OCCO2	19	-8	0	-56*	0	87
Cn1c(C(=O)O)c(CC(=O)Nc2ccc3c(c2)OCCO3)c2ccccc21	6	4	0	-66*	0	93
O=c1ccc(-c2ccc(S(=O)(=O)N3CCCCC3)o2)n[nH]1	1	8	nt	-6	nt	nt
CC(Sc1nnc(C2CC2)n1Cc1ccccc1)C(=O)N1CCNC1=O (stereo unspecified)	0	nt	nt	nt	nt	nt
O=C(CSc1nnc2c3ccccc3c3ccccc3c2n1)Nc1ccccc1F	68*	2	0	16	0	131
CN1CCN(CC(=O)Nc2sc3c(c2C(=O)Nc2ccccc2)CCCC3)CC1	4	14	nt	3	nt	nt
